Assay outcomes (PubChem)
INS promoter act = TRM-6 insulin promoter activation. actives 0.81% (n = 130,000). TRM-6 cells (human fetal islet line), insulin promoter eGFP reporter, imaging; plate-scaled: unstimulated 0, stimulated control 100. activation, % at 2 µM. AID 1296;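 active means activation at 2 µM above a set limit, confirmed on inspection of the cell images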;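 further: share of cells whose green reporter signal exceeds an intensity cutoff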
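System – TRM-6 insulin promoter–eGFP reporter cells · Probe or stimulus – 0.75 µM tamoxifen as reporter inducer · Dosing – single-point 2 µM compound dose · Incubation – tamoxifen pre-incubation 15 h overnight, then compound exposure 48 h at 37 °C · Measured by – fixed-cell fluorescence microscopy, eGFP plus Hoechst · Evaluation – percent GFP-positive cells normalized to per-plate controls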
Hits are given with their value; – = inactive. The full list was thinned out, with hits kept by preference.

SMILES	INS promoter act
CCCS(=O)(=O)N1CCN=C1SCc1ccc(C)cc1	–
N#C/C(=C/c1cccs1)c1nc2ccccc2[nH]1	–
O=C(NC1CCCCC1)N1CCN(C(=O)c2ccco2)CC1	–
Cc1ccccc1Oc1cc(-n2ncc(Cl)c(Cl)c2=O)ncn1	270
CC1(C)Cc2c(sc3[nH]c(=S)[nH]c(=O)c23)CO1	–
O=C(NNC(=O)c1ccc([N+](=O)[O-])cc1Cl)c1ccncc1	–
COc1ccc(N(CC(=O)O)S(C)(=O)=O)cc1OC	–
CCN(CC)C(=O)Cn1cc(C(=O)C(=O)N2CC=C(c3ccccc3)CC2)c2ccccc21	–
COc1ccc(C2(CNC(=O)Cc3ccc(OC)c(OC)c3)CCOCC2)cc1	–
O=C(CNC(=O)c1ccc(S(=O)(=O)N2CCCC2)cc1)N/N=C/c1c(Cl)cccc1Cl	–
Cc1ccc(C)c(N2CCN(C(=O)Cn3c(=O)[nH]c4ccsc4c3=O)CC2)c1	–
COc1ccc(CC(=O)n2nc(-c3ccccc3)nc2NCc2ccco2)cc1	642
CCCS(=O)(=O)c1c(S(=O)(=O)CCC)c2cc(-c3ccncc3)ccn2c1C(=O)OC	379
CCc1ccc(S(=O)(=O)NCc2csc(-c3cccnc3)n2)s1	857
C=CCn1c(SCc2ccccc2)nnc1-c1cccnc1	–
Cn1nnnc1SCC(=O)Nc1ccccc1[N+](=O)[O-]	–
CCn1c(CNC(=O)c2cccs2)nnc1SCC(=O)Nc1ccc(Cl)cc1	650
O=C(COc1ccc(Cl)c(Cl)c1)NN1C(=O)C2C(C1=O)C1C=CC2C12CC2 (centres undefined)	–
COCCNC(=O)CN(C(=O)CCC(=O)Nc1ccccn1)c1ccccc1F	–
CCOc1ccc(CC(=O)Nc2ccc(NC(=O)c3ccco3)cc2)cc1OCC	100
COc1cc(NC(=O)CSc2nc3ccccc3n2-c2ccccc2)c(C)cc1[N+](=O)[O-]	–
O=C(NCCc1ccccc1Cl)C1CCN(S(=O)(=O)c2cccs2)CC1	–
O=C(Nc1ccc(Oc2cccnc2)cc1)c1cccc([N+](=O)[O-])c1	–
CCN(C(=O)c1ccc(C)c(Br)c1)c1ccccc1	–
CSc1nnc(C)c(=O)n1COC(=O)/C=C/c1ccccc1	–
SMILES	INS promoter act
CN(C)S(=O)(=O)c1cccc(NC(=O)Cc2ccc(Cl)cc2)c1	–
COc1ccc(C(=O)OCC(=O)Nc2ccc(F)cc2F)cc1OC	–
CCN1C(=O)C(=O)N(CC(=O)Nc2ccccc2Oc2ccccc2)C1=O	–
Cc1cc(OCC(=O)N2CCCC2)cc(C)c1Cl	–
CCN(CC(=O)NCCc1ccccc1)S(=O)(=O)c1ccc(Br)cc1	–
CCCCOc1ccc2c(C)cc(=O)oc2c1OCCCC	–
COc1cc(NC(=S)NCc2ccc(S(N)(=O)=O)cc2)c(OC)cc1Cl	–
Cc1nn(C)c(Cl)c1CN1CCC(CO)(CC2CCCCO2)CC1 (centres undefined)	–
CCCCOC(=O)CSc1n[nH]c(=O)[nH]c1=O	–
CCCCC(C(=O)O)C(C)CC(=O)NNC(=O)c1ccco1 (centres undefined)	–
CCOC(=O)c1cc2sccc2n1Cc1ccccc1	–
Cn1c(SCC(=O)N2CCCC2=O)nnc1-c1ccccc1F	–
CC1=C(C(=O)OCc2ccccc2)C(c2ccccc2OC(F)F)NC(=O)N1 (centres undefined)	300
O=c1c2oc3ccccc3c2[nH]c(=S)n1-c1ccc(F)cc1	–
Cc1[nH]c2ccccc2c1-c1csc(NC(=O)CN2CCOCC2)n1	–
COc1ccc2c(c1)nc(SCC(=O)c1cccs1)n2C	–
CCCNC(=O)CN(CCc1ccccc1)S(C)(=O)=O	93
COc1ccc(Cl)cc1NC(=O)c1ccco1	–
CN(C)S(=O)(=O)c1cc(NC2CC(=O)N(c3ccc(F)cc3)C2=O)ccc1Cl (centres undefined)	–
CCN(CC)c1ccc(/C=C(/C#N)c2nc3ccc(C)cc3[nH]2)c(OC(C)C)c1	244.8
Cc1nn(-c2ccccc2)c(Cl)c1/C=C1\N=C(c2ccccc2)OC1=O	–
Nc1ccc(OCc2ccco2)cc1	–
Cc1nn(Cc2ccccc2)c(C)c1NC(=O)CCCn1nc([N+](=O)[O-])c(Cl)c1C	–
Cc1oc(-c2ccccc2Cl)nc1CSc1nc2c(c(=O)[nH]1)CCC2	–
Oc1cccc(C(O)CNCc2ccc(OCc3ccc(Cl)cc3Cl)cc2)c1 (centres undefined)	–
SMILES	INS promoter act
O=C(CCSCCC(=O)NCCN1CCOCC1)NCCN1CCOCC1	–
C=C(C)COc1ccc2c3c(c(=O)oc2c1OCC(=C)C)CCC3	143
Cc1cc(C(F)F)n2ncc(C(=O)N3CCCCC3)c2n1	–
Cc1c(NC(=O)c2cc3ccccc3oc2=O)c(=O)n(-c2ccccc2)n1C	–
Cn1c(-c2cccc(Br)c2)n[nH]c1=O	–
CCOC(=O)C1CCCN(S(=O)(=O)c2cccs2)C1 (centres undefined)	462
Cc1ccccc1C(=O)NNC(=O)CSc1nnc(-c2ccncc2)n1-c1ccccc1	–
COc1ccccc1NC(=O)CCc1nc(-c2cccs2)no1	83
CCc1nnc(NC(=O)CSc2nnc(Cc3ccccc3)n2-c2ccccc2)s1	–
COc1ccc(OC)c(S(=O)(=O)Nc2ccc(O)c3ccccc23)c1	450
COC(=O)c1ccc(COC(=O)CCC(=O)c2cccs2)cc1	–
CC(C)[C@H](NC(=O)c1ccccc1)C(=O)OCC(=O)N1CC2(C)CC1CC(C)(C)C2 (some centres undefined)	–
CCOc1cc(N(CC)CC)ccc1/C=C(/C#N)c1nc2ccccc2[nH]1	233.3
c1ccc(Oc2cc(-n3cccn3)ncn2)cc1	–
CCOc1ccc(C2CC(=O)n3nc(C45CC6CC(CC(C6)C4)C5)nc3S2)cc1OC (centres undefined)	–
COc1ccc(OCC(=O)N/N=C(/C)Cc2ccccc2)cc1	–
Cc1cc(N2CC(C(=O)NCc3cccs3)CC2=O)ccc1C(C)C (centres undefined)	–
CCCCCNC(=O)N[C@H](C(=O)O)C(C)C	–
Cc1sc(NC(=O)c2ccccc2F)c(CN2CCCCC2)c1C	485
OC(c1ccccc1)(c1ccc(F)cc1)C(c1ccccc1)N1CCOCC1 (centres undefined)	–
CC(C)(C)C1CCC(OC(=O)C[N+]2(C)CCCCC2)CC1 (centres undefined)	200.0
Cc1ccc(Cn2nnnc2CN2CCC(O)(c3ccc(F)cc3)CC2)cc1	–
O=C(Nc1ccc(Br)c(Cl)c1)C1CC1	–
O=C(CCCCl)NC(=S)Nc1cc(C(F)(F)F)ccc1N1CCOCC1	–
Cc1cc(C2C(C#N)=C(N)SC(N)=C2C#N)c(C)s1	–
SMILES	INS promoter act
Cc1ccc2c(c1)C(=O)C(=O)N2CC(=O)Nc1ccc(N2CCOCC2)cc1	–
CC(C)Oc1ccc(C(=O)NC2(C(F)(F)F)N=C3SCCN3C2=O)cc1 (centres undefined)	–
O=C(c1ccccn1)N(CC1CCCO1)C1(C(=O)NC2CCCCC2)CCCCC1 (centres undefined)	–
Cc1ccc(CC2S/C(=N/c3ccccn3)NC2=O)cc1 (centres undefined)	–
CCN(CC)c1nc(OC)nc(-n2nnc(C(C)=O)c2C)n1	–
COc1ccc(C(=O)NCCn2ccc3ccccc32)c(OC)c1	–
CCN(CCCNC(=O)C1CCC(=O)N1Cc1ccccc1Cl)c1cccc(C)c1 (centres undefined)	92
